Screening data from PubChem BioAssay.
D1 mod: D1 CRE-luciferase signal change, two-sided – cell-based, HEK293 D1, dopamine EC30, D1 allosteric modulator project, primary screen; D(1A) dopamine receptor (Homo sapiens), P21728; dopamine EC30 potentiation; actives deviate in either direction; B-score at 10 µM; 58,000 compounds, 5.9% hits; AID 641, 2007;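 active = luminescence count or its row- and column-corrected plate score outside the 99.7% band of the plate's sample wells, on either side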
Calb biofilm kill: clotrimazole potentiators killing Candida biofilms, primary screen, with clotrimazole, Alamar Blue; C. albicans biofilm + clotrimazole; inhibition, % at 6 µM; 85,000 compounds, 0.14% hits; AID 834, 2007;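 active = inhibition above 20%; inactive = inhibition below 20%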;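 note: preformed 24 hr biofilms exposed to compound for 48 hr; 0% = biofilm without compound and 100% = blank killed by clotrimazole plus chlorhexidine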
AP complement: alternative complement pathway inhibitors, primary screen, biochemical, ELISA, human serum, orthogonally pooled compounds. LPS-coated ELISA, C3 deposition; tested in compound mixtures. 62,000 compounds, 0.08% hits. inhibition, % at 5 µM;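 active = inhibition above 30% in each of the two pooled mixtures holding the compound, so the lower value exceeds 30%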;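 note: 0% = serum in Mg-EGTA without compound and 100% = EDTA serum blank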
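Assay system: Human serum alternative complement pathway, C3 deposition on LPS-coated wells | Incubation: 1 h serum-compound exposure at 37 °C | Doses: 5 µM per compound in ten-compound mixtures | Read-out: Percent inhibition | Technique: ELISA with HRP anti-human C3 antibody, TMB substrate, absorbance 450 nm | Replication: Two pool placements per compound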
DAT uptake mod: changed hDAT dopamine uptake under cocaine IC80, either direction, primary screen, cocaine antagonist project, cell-based, LLC-PK1 hDAT, [14C]-dopamine uptake, MLSMR | Sodium-dependent dopamine transporter (Homo sapiens), Q01959 | LLC-PK1 hDAT cells, [14C]-dopamine uptake with cocaine IC80; actives deviate in either direction | B-score at 10 µM | 110,000 compounds, 1.3% hits | AID 449768, 2010;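 active = Z score or B-score, a plate-position-corrected score, falls beyond the plate's 99.7% confidence bounds, in either direction; inactive = both scores lie inside the 99.7% bounds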;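 note: scored against the spread of the other compound wells on the same plate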
Target sequence (Q01959 whole entry, looked up): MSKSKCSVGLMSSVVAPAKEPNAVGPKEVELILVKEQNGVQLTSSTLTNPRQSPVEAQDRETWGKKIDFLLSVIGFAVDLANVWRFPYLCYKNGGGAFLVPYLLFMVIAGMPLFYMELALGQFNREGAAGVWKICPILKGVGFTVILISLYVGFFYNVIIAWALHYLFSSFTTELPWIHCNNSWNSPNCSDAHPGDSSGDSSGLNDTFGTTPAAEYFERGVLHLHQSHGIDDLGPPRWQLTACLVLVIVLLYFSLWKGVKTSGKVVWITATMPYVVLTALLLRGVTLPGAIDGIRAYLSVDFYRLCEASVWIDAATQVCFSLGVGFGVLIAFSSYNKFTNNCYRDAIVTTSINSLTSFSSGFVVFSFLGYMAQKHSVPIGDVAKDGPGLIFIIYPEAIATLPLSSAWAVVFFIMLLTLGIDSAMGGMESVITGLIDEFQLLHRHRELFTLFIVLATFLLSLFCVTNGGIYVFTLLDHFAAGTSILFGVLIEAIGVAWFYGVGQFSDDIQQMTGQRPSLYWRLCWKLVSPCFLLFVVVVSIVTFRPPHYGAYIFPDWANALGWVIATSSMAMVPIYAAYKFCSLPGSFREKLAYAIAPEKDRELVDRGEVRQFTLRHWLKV
MMP13 inh: human MMP13 inhibitors, primary screen, biochemical, FRET peptide cleavage; inhibition, % at 4 µM; MMP-13 fTHP FRET cleavage, Mca fluorescence; Collagenase 3 (Homo sapiens), P45452; 65,000 compounds, 0.07% hits;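 active = inhibition above the mean of compound-free control plate wells plus 3 SD, cut at about 14% in these data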;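 note: 0% = DMSO wells and 100% = wells with reference MMP-13 inhibitor after basal subtraction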
D1 PAM confirm: D1 receptor positive allosteric modulators, retest, confirmation, cell-based, HEK293 D1, CRE-luciferase, duplicate; shares compounds with D1 mod; dopamine EC30 potentiation; active compounds read high; luminescence at 10 µM; 2,200 compounds, 88% hits; AID 642, 2007;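 active = luminescence in either of two replicates above the same-plate mean plus 3 SD of the low-dose dopamine control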
D1 no dopamine: D1 receptor agonism without dopamine, confirmation, mechanism study for D1 allosteric modulator project, cell-based, HEK293 D1, CRE-luciferase, secondary assay 1; luminescence at 10 µM; luminescence, no dopamine; active compounds read high; shares compounds with D1 mod; 1,900 compounds, 0.8% hits; AID 646, 2007; in the data active = luminescence above about 3900
Isoprot counter: alters isoproterenol CRE-luciferase response in HEK293 cells | shares compounds with D1 mod | HEK293 D1 CRE-luciferase, isoproterenol EC30 counter-screen; active compounds read high | luminescence at 10 µM | 2,200 compounds, 63% hits | AID 647;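 active = luminescence in either replicate above plate mean of wells with a partly effective reference agonist dose plus 3 SD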;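 note: isoproterenol raises cAMP through native beta-adrenoceptor Gs so signal bypasses D1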
* marks the source's active call; other numbers are inactive results; · = no result shown. Shown is part of a subset that was picked to be rich in hits.

SMILES	D1 mod	Calb biofilm kill	AP complement	DAT uptake mod	MMP13 inh	D1 PAM confirm	D1 no dopamine	Isoprot counter
COc1ccc(-c2nc(-c3cccs3)c(-c3cccs3)[nH]2)cc1O	2.8*	6	13	2	-52	7608	1828	2520
Cc1cccc(NC(=O)Cn2c(=O)n(Cc3ccco3)c(=N)c3c4c(sc32)COC(C)(C)C4)c1	8.9*	7	13	0.22	7	6860*	1656	3256*
CCOc1ccc(N(CC(=O)OC)S(=O)(=O)c2ccc(OC)c(OC)c2)cc1	3.6*	5	-3	1.3	4	12916*	1768	3080*
COc1ccc(SC[C@H](CC(C)C)N2CCN(CCc3ccccc3)CCC2=O)cc1	·	·	·	2	·	·	·	·
CCOC(=O)Nc1sc(C(=O)N(CC)CC)c(C)c1C(=O)OCC	5.1*	3	-8	1.9	2	14176*	1880	2900
Cc1cccc(C)c1OCC(O)Cn1c2ccccc2c2ccccc21 (stereo unspecified)	·	·	·	-0.061	·	·	·	·
COc1ccc(S(=O)(=O)N2CCN(c3ccccn3)CC2)cc1OC	5.3*	2	-5	0.52	-8	6880*	·	2540
O=C1NCC(CN(c2ccccc2)c2ccccc2)O1 (stereo unspecified)	2.9*	0	16	-0.045	-8	9384*	1528	3892*
CCCCNS(=O)(=O)c1ccc(NC(=O)c2c(-c3ccccc3Cl)noc2C)cc1	·	-2	·	-0.59	·	·	·	·
CN1CCN(c2ccc(Cl)cc2NC(=O)c2cccc(S(=O)(=O)N(C)C)c2)CC1	5.2*	4	17	0.26	1	13264*	1580	2544
CCCCN(CC(=O)Nc1c(C)cccc1CC)C(=O)SCC	·	·	·	-1.2	·	·	·	·
O=C(Nc1nnc(C2CC2)s1)C1Cc2ccccc2CN1S(=O)(=O)c1ccccc1F (stereo unspecified)	·	9	·	-0.54	·	·	·	·
CCOCCSc1nc2c(c(=O)[nH]c(=O)n2C)n1CCCc1ccccc1	5.6*	8	·	-0.056	1	12256*	1704	3764*
c1ccc(Cc2nn3c(COc4ccccc4)nnc3s2)cc1	9.1*	3	19	0.092	5	17316*	1624	3636*
Cc1ccc(C(c2ccc(C)o2)c2cccc([N+](=O)[O-])c2O)o1	·	-5	·	-0.28	·	·	·	·
COc1ccc(N/C=C2/CCCCC2=O)cc1	2.8*	-1	-8	0.82	-2	4708	1400	2364
CCOc1ccc(N/C(SC)=C(/C#N)C(N)=O)cc1	5*	4	0	-0.4	0	6796*	1504	2728
CCC(=O)Nc1ccccc1Nc1cc(C#N)c(C#N)cc1[N+](=O)[O-]	·	-1	·	0.026	·	·	·	·
O=C(/C=C/c1ccccc1Cl)NC(=S)Nc1ccccc1C(=O)NC1CCCCC1	·	·	·	-0.26	·	·	·	·
Cc1ccc2[nH]c(=O)c3cc(C(=O)N(CCCOC(C)C)Cc4ccco4)sc3c2c1	·	8	·	0.029	·	·	·	·
NC1=NC(c2ccc(Cl)cc2)n2c(nc3ccccc32)N1 (stereo unspecified)	9.1*	·	4	1.7	3	11876*	1532	4456
O=C1[O][Bi][O]c2ccccc21	·	9	·	·	·	·	·	·
CCOC(=O)c1nc(-c2ccccc2)oc1N(C)C	4*	8	11	-0.6	-256	9692*	1608	3216
CCOC(=O)C(CC)Sc1nc2c(c(=O)[nH]c(=O)n2C)n1C/C=C(/C)Cl (stereo unspecified)	8.6*	7	13	0.55	3	16300*	1792	4280*
Cc1ccccc1Nc1nc(-c2sc(NC(=O)c3ccc([N+](=O)[O-])cc3)nc2C)cs1	·	·	·	0.81	·	·	·	·
SMILES	D1 mod	Calb biofilm kill	AP complement	DAT uptake mod	MMP13 inh	D1 PAM confirm	D1 no dopamine	Isoprot counter
O=[N+]([O-])c1ccc(O)c(-c2nc(-c3ccccc3)c(-c3cccs3)[nH]2)c1	·	·	·	-0.7	·	·	·	·
CC(c1ccccc1)N1CCn2c(nc3cc(NC(=O)NC4CCCCC4)ccc32)C1 (stereo unspecified)	·	-1	·	1.1	·	·	·	·
COc1ccc(CCN2CCCn3c2nc2c3c(=O)n(Cc3ccccc3F)c(=O)n2C)cc1OC	6.3*	2	9	0.74	2	17816*	1740	3112
CCOC(=O)c1oc2ccccc2c1NC(=O)COC	21*	1	3	0.064	1	20772*	1584	5264*
CCOC(=O)Cn1nc(C)n(-c2ccc(C(C)(C)C)cc2)c1=O	·	·	·	1.5	·	·	·	·
CCOc1ccccc1OCc1nn2c(COc3ccccc3)nnc2s1	0.021	9	28	0.3	4	·	·	·
COC(=O)c1cc(-c2ccccc2)sc1NC(=O)CN1C(=O)c2ccccc2C1=O	·	·	·	-0.0069	·	·	·	·
COc1ccc(-n2nc3ccccc3n2)cc1	3.2*	12	12	0.31	4	10504*	1592	2764
CCc1nc2scc(-c3cccs3)c2c(=O)o1	·	3	·	-0.45	·	·	·	·
N=C(N)N1CCc2ccccc2C1	·	9	·	·	·	·	·	·
O=C(NCc1ccco1)c1cnn2c(C(F)(F)F)cc(-c3ccccc3)nc12	2	9	24	-0.85	-1	·	·	·
COc1ccc(Cl)cc1C(=O)CSc1nnnn1C1CCCC1	2.8*	6	2	-0.59	5	6668*	1592	2692
O=C(CN1CCN(Cc2ccccc2)C1=O)NCc1ccc(Cl)cc1	·	5	7	0.77	3	·	·	·
COc1cccc(N2[C@@H](CC(=O)O)c3cc(C(F)(F)F)ccc3S2(=O)=O)c1	·	·	·	-0.73	·	·	·	·
O=C(Cc1ccccc1)N1CCCC(c2nc(-c3ccc(S(=O)(=O)N4CCCC4)cc3)no2)C1 (stereo unspecified)	·	1	·	0.52	·	·	·	·
Cc1cc(C)c(S(=O)(=O)n2ccc(-c3ccc(OCCN(C)c4ccccn4)cc3)n2)c(C)c1	·	·	·	0.39	·	·	·	·
CCn1c(SCC(=O)N(Cc2ccccc2)C2CCS(=O)(=O)C2)nc2ccccc2c1=O (stereo unspecified)	8.9*	1	6	0.081	0	13696*	·	3240*
